Results reported in ChEMBL document CHEMBL4351005, “Human constitutive androstane receptor agonist DL5016: A novel sensitizer for cyclophosphamide-based chemotherapies” (Eur J Med Chem, 2019).
Values after ≈ are worked out from the molar mass of the structure shown.

How the values were obtained:
[1] = molecular target: T1, Nuclear receptor subfamily 1 group I member 3 (Homo sapiens, UniProt Q14994); experiment: Agonist activity at human constitutive androstane receptor expressed in HepG2 cells co-expressing CYP2B6 incubated for 23 hrs by One-Glo luciferase reporter gene assay; format: cell-based
T1 sequence (Q14994 whole entry): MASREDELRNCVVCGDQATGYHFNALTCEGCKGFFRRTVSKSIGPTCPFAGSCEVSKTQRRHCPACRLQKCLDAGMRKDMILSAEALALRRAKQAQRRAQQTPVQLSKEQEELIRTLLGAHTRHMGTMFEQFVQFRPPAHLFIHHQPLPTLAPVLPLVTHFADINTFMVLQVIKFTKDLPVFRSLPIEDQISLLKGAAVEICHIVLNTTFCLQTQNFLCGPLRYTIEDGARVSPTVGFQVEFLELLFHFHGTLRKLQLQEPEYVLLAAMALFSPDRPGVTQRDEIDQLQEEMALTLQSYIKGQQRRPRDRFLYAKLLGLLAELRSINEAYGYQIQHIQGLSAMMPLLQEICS
In short: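 HepG2-CYP2B6-hCAR stable reporter cells, 2,500/well, attached 5 h at 37 °C/5% CO₂. Compounds in DMSO, 16 final concentrations from 6.41 pM to 92 μM (1:3 steps), with PK11195 at 0.75 μM final; final DMSO 0.46%. After 23 h, viability read by CellTiter-Fluor (ex 405/em 540 nm), then ONE-Glo luminescence (30 min, RT) in RLU.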

[2] = molecular target: T1, Nuclear receptor subfamily 1 group I member 3; experiment: Ratio of Emax to EC50 for human constitutive androstane receptor expressed in HepG2 cells co-expressing CYP2B6
[3] = molecular target: T2, Nuclear receptor subfamily 1 group I member 2 (Homo sapiens, UniProt O75469); experiment: Agonist activity at human PXR expressed in HepG2 cells co-expressing CYP2B6 at 1 uM incubated for 23 hrs by One-Glo luciferase reporter gene assay; format: cell-based; settings: hepg2, 23 h
T2 sequence (O75469 whole entry): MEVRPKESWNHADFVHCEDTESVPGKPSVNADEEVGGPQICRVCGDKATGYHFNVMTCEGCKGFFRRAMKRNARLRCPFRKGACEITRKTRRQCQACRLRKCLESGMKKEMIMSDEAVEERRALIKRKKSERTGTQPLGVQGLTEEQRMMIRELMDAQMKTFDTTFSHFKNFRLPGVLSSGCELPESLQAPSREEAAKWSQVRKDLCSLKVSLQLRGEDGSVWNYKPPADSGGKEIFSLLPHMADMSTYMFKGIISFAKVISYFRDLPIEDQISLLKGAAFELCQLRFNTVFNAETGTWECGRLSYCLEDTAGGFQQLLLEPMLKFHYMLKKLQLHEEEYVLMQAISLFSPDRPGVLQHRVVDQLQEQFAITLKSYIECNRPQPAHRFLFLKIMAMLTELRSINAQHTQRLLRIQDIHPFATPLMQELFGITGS

[4] = molecular target: T1, Nuclear receptor subfamily 1 group I member 3; experiment: Agonist activity at human constitutive androstane receptor expressed in HepG2 cells co-expressing CYP2B6 at 1 uM incubated for 23 hrs by One-Glo luciferase reporter gene assay; format: cell-based; settings: hepg2, 23 h
[5] = molecular target: T1, Nuclear receptor subfamily 1 group I member 3; experiment: Induction of constitutive androstane receptor in human primary hepatocytes assessed as upregulation of CYP3A4 mRNA expression measured after 24 hrs by RT-PCR analysis; format: cell-based
In short: (§1)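 Primary human hepatocytes (donors HL-#131 and #133), viability >90%, 0.75×10⁶ cells/well, Matrigel overlay 0.25 mg/mL. Dosed 36 h post-seeding at 0.1, 0.5 and 1 μM (vehicle 0.1% DMSO; rifampin 10 μM reference) for 24 h. RT-PCR fold over control = 2^ΔΔCt versus GAPDH; mean ± SD, three independent experiments.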

[6] = molecular target: T1, Nuclear receptor subfamily 1 group I member 3; experiment: Induction of constitutive androstane receptor in human primary hepatocytes assessed as upregulation of CYP3A4 protein expression measured after 72 hrs by Western blot analysis; format: cell-based
In short: (§2)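 Hepatocytes from donors #131 and #133, dosed 36 h after seeding at 0.1, 0.5 and 1 μM (0.1% DMSO vehicle) for 72 h. Homogenate proteins run on 4–12% SDS-PAGE and immunoblotted: anti-CYP2B6 1:200, anti-CYP3A4 1:5000, β-actin 1:50,000 loading control. HRP secondaries, ECL detection.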

[7] = Aqueous solubility of the compound in phosphate buffer at pH 7.4 measured after 6 hrs by reverse phase HPLC analysis; format: physicochemical; settings: pH 7.4, 6 h
In short: (§3)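 6 mg solid in 1 mL water or PBS (pH 7.4), shaken 6 h at 25 °C, centrifuged, and the supernatant filtered. Filtrate quantified by C18 reverse-phase HPLC: water-acetonitrile-triethylamine 30:70:0.01, 1 mL/min, UV 312 nm. Standard curve from solutions of known concentration.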

[8] = test system: SUD4; experiment: Antiproliferative activity against human SUDHL4 cells co-cultured with human primary hepatocytes assessed as reduction in cell viability at 1 uM after 24 hrs; format: cell-based; settings: sud4, 24 h
In short: (§4)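 Hepatocytes pretreated 24 h with 1 μM test agent or 0.1% DMSO. 0.5×10⁶ SU-DHL-4 cells then added in membrane inserts (Williams' E). Co-cultures exposed with or without CHOP (5, 100, 500 μM; time course at 100 μM), plus or minus 1 μM agent. Viability by trypan blue exclusion at 24 h or set times, as % of vehicle; three independent measurements.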

[9] = molecular target: T1, Nuclear receptor subfamily 1 group I member 3; experiment: Induction of adenoviral enhanced yellow fluorescent protein tagged constitutive androstane receptor translocation from cytoplasm to nucleus in human primary hepatocytes at 1 uM measured after 8 hrs by DAPI staining based fluorescent microscopic analysis; format: cell-based
In short: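 Hepatocytes (60,000/well, collagen plates) infected overnight with Ad/EYFP-hCAR (3 μL/mL), then treated 8 h at 1 μM; controls 0.1% DMSO, phenobarbital 1 mM. Cells PFA-fixed and DAPI-stained; five images per well. Translocation % = cells with ≥50% nuclear overlap with EYFP-hCAR ÷ EYFP-positive cells; mean ± SD of five images.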

[10] = molecular target: T1, Nuclear receptor subfamily 1 group I member 3; experiment: Induction of constitutive - androstane receptor in human primary hepatocytes assessed as upregulation of CYP2B6 protein expression measured after 72 hrs by Western blot analysis; format: cell-based; in short: as §2
[11] = Stability of compound; format: physicochemical
[12] = Lipophilicity, logP of compound; format: physicochemical; settings: octanol/water
[13] = Aqueous solubility of compound measured after 6 hrs by reverse phase HPLC analysis; format: physicochemical; settings: water; in short: as §3
[14] = test system: SUD4; experiment: Potentiation of cyclophospamide/doxorubicin/vincristine/prednisone induced cytotoxicity against human SUDHL4 cells co-cultured with human primary hepatocytes assessed as reduction in cell viability after 24 hrs; format: functional, cell-based; in short: as §4
[15] = test system: SUD4; experiment: Potentiation of cyclophospamide/doxorubicin/vincristine/prednisone induced cytotoxicity against human SUDHL4 cells co-cultured with human primary hepatocytes assessed as reduction in cell viability at 1 uM; format: functional, cell-based; settings: TDE = time-dependent effect; in short: as §4
[16] = molecular target: T1, Nuclear receptor subfamily 1 group I member 3; experiment: Induction of constitutive - androstane receptor in human primary hepatocytes assessed as upregulation of CYP2B6 mRNA expression measured after 24 hrs by RT-PCR analysis; format: cell-based; in short: as §1
[17] = molecular target: T1, Nuclear receptor subfamily 1 group I member 3; experiment: Induction of constitutive - androstane receptor in human primary hepatocytes assessed as upregulation of CYP2B6 mRNA expression at 0.5 to 5 uM after 24 hrs by RT-PCR analysis; format: cell-based
[18] = molecular target: T1, Nuclear receptor subfamily 1 group I member 3; experiment: Induction of constitutive - androstane receptor in human primary hepatocytes assessed as upregulation of CYP3A4 mRNA expression at 0.5 to 5 uM after 24 hrs by RT-PCR analysis; format: cell-based

Structure (SMILES) | EC50 [1] [µM] | Ratio [2] | Activity [4] | other results
Clc1ccc(-c2nc3ncccn3c2CNCCc2ccc(Cl)c(Cl)c2)cc1 | 0.92 | 3 µM⁻¹ |  | 
Clc1ccc(-c2nc3sccn3c2CNCCc2ccccc2)cc1 | 0.74 | 3.9 µM⁻¹ | Active | Activity [3]: Active
Fc1ccc(-c2nc3sccn3c2CNCCc2ccc(Cl)c(Cl)c2)cc1 | 0.15 | 18 µM⁻¹ | Active | 
Clc1ccc(CCNCc2c(-c3ccc(Br)cc3)nc3sccn23)cc1Cl | 0.56 | 4.6 µM⁻¹ |  | 
Fc1ccc(CCNCc2c(-c3ccc(Cl)cc3)nc3sccn23)cc1 | 2.1 | 1.4 µM⁻¹ |  | 
CC(C)(C)c1ccc(-c2nc3sccn3c2CNCCc2ccc(Cl)c(Cl)c2)cc1 | 10 | 0.74 µM⁻¹ |  | 
c1ccc2c(c1)CC(NCc1c(-c3ccc4ccccc4c3)nc3occn13)C2 | 0.66 | 7.4 µM⁻¹ |  | Activity [5]: Active; Activity [6]: Dose-dependent effect; solubility [7]: 17 µg/mL (≈ 44.8 µM); Activity [8]: Non-Toxic; Activity [9]: Active; Activity [10]: Dose-dependent effect; Stability [11]: Stable; logP [12]: 4.62; solubility [13]: 18 µg/mL (≈ 47.4 µM); Activity [14]: Dose-dependent effect; Activity [15]: Tde; Activity [16]: Dose-dependent effect
Clc1cccc(-c2nc3sccn3c2CNCCc2ccc(Cl)c(Cl)c2)c1 | 0.93 | 3.4 µM⁻¹ |  | 
c1ccc(CCNCc2c(-c3ccc4ccccc4c3)nc3sccn23)cc1 | 1.9 | 1.9 µM⁻¹ | Active | 
Clc1ccc(CCNCc2c(-c3ccc(Cl)cc3)nc3sccn23)cc1 | 0.65 | 4.3 µM⁻¹ | Active | Activity [3]: Active
Clc1ccc(CCNCc2c(-c3ccccc3)nc3sccn23)cc1Cl | 0.24 | 12 µM⁻¹ | Active | 
Clc1ccc(CCNCc2c(-c3ccc4ccccc4c3)nc3sccn23)cc1Cl | 1.5 | 2.4 µM⁻¹ | Active | Activity [3]: Active
N#Cc1ccc(-c2nc3sccn3c2CNCCc2ccc(Cl)c(Cl)c2)cc1 | 1.5 | 1.9 µM⁻¹ |  | 
Clc1ccc(-c2nc3sccn3c2CNCCc2c[nH]c3ccccc23)cc1 | 2.7 | 1.4 µM⁻¹ |  | 
Clc1ccc(-c2nc3sccn3c2CNC2Cc3ccccc3C2)cc1 | 0.46 | 7.4 µM⁻¹ | Active | Activity [3]: Active
Clc1ccc(-c2nc3sccn3c2COCCc2ccc(Cl)c(Cl)c2)cc1 | 0.19 | 13 µM⁻¹ | Active | Activity [3]: Active
O=C(NCCc1ccc(Cl)c(Cl)c1)c1c(-c2ccc(Cl)cc2)nc2sccn12 | 1.1 | 2.4 µM⁻¹ |  | 

Structure (SMILES) | EC50 [1] [µM] | Ratio [2] | Activity [4] | other results
Clc1ccc(-c2nc3sccn3c2/C=N/CCc2ccc(Cl)c(Cl)c2)cc1 | 54 | 0.13 µM⁻¹ |  | Activity [17]: Not Active; Activity [18]: Not Active
Clc1ccc(-c2nc3sccn3c2CNc2ccc3ccccc3c2)cc1 | 63 | 0.22 µM⁻¹ |  | 
Cc1ccc(-c2nc3sccn3c2CNCCc2ccc(Cl)c(Cl)c2)cc1 | 0.44 | 6.1 µM⁻¹ |  | 
c1ccc2c(c1)CC(NCc1c(-c3ccc4ccccc4c3)nc3sccn13)C2 | 1.6 | 2.4 µM⁻¹ | Active | Activity [3]: Active
Cc1cn2c(CNCCc3ccc(Cl)c(Cl)c3)c(-c3ccc(Cl)cc3)nc2s1 | 2.2 | 1.4 µM⁻¹ |  | 
Clc1ccc(-c2nc3sccn3c2CNCCc2ccc(Br)cc2)cc1 | 3.2 | 1.1 µM⁻¹ |  | 
FC(F)(F)c1ccc(-c2nc3sccn3c2CNCCc2ccc(Cl)c(Cl)c2)cc1 | 2.1 | 1.7 µM⁻¹ |  | 
Clc1ccc(-c2nc3occn3c2CNCCc2ccc(Cl)c(Cl)c2)cc1 | 1.3 | 2.3 µM⁻¹ |  | 
Oc1ccc(CCNCc2c(-c3ccc(Cl)cc3)nc3sccn23)cc1 | 10 | 0.36 µM⁻¹ |  | 
COc1ccc(-c2nc3sccn3c2CNCCc2ccc(Cl)c(Cl)c2)cc1 | 0.67 | 4.3 µM⁻¹ |  | 
CCc1nc2sccn2c1CNCCc1ccc(Cl)c(Cl)c1 | 8.7 | 0.37 |  | 
Clc1ccc(-c2nc3sccn3c2CNCCc2ccc(Cl)c(Cl)c2)cc1 | 0.4 | 7 µM⁻¹ | Active | Activity [3]: Active
Clc1ccc(-c2nc3sccn3c2CNCCc2cccc(Cl)c2)cc1 | 2.8 | 1.1 µM⁻¹ |  | 
CN(CCc1ccc(Cl)c(Cl)c1)Cc1c(-c2ccc(Cl)cc2)nc2sccn12 | 1.1 | 2.1 µM⁻¹ |  | 
Clc1ccc(-c2nc3sccn3c2/C=N/OCc2ccc(Cl)c(Cl)c2)cc1 |  |  | Active | Activity [5]: Active; Activity [6]: Active; Activity [9]: Active; Activity [10]: Dose-dependent effect; Activity [3]: Active; logP [12]: 7.26; Activity [16]: Dose-dependent effect
Clc1ccc(-c2nc3sccn3c2CNCc2ccccc2)cc1 | 9.2 | 0.42 µM⁻¹ |  | 
